Results from ChEMBL document CHEMBL4680079, “Discovery of a Quinoline-4-carboxamide Derivative with a Novel Mechanism of Action, Multistage Antimalarial Activity, and Potent in Vivo Efficacy” (J Med Chem, 2016).
pEC50: −log10 of the molar value. Values after ≈ are worked out from the molar mass of the structure shown.

Legend:
[1] = test system: Plasmodium falciparum; assay: Antiplasmodial activity against chloroquine-sensitive Plasmodium falciparum 3D7 infected in human red blood cells assessed as growth inhibition by SYBR Green fluorescence assay; format: functional, organism-based, RBC; conditions: 3D7, Erythrocyte
In short: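 P. falciparum 3D7 grown in 5% human red cells in RPMI 1640 (pH 7.3) with 0.5% Albumax II, hypoxanthine and gentamicin at 37°C under 1% O₂/3% CO₂. Growth measured by SYBR green fluorescence (ex 485/em 528 nm), with mefloquine as assay control. EC50 calculated.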

[2] = test system: MRC5; assay: Antiproliferative activity against human MRC5 cells assessed as reduction in cell viability after 68 hrs by resazurin dye based fluorescence assay; conditions: MRC5, 68 h
In short: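 MRC-5 fibroblasts plated overnight as monolayers, exposed to compound pre-diluted in MEM for 68 h. Resazurin then added (final 50 μM) for 3 h, fluorescence read at ex 528/em 590 nm. Signal converted to % inhibition against high- and no-inhibition controls. Plates accepted at Z' > 0.5.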

[3] = Kinetic aqueous solubility of the compound by laser nephelometry; format: physicochemical; conditions: read-out: Kinetic_solubility
In short: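 Kinetic solubility measured by laser nephelometry. DMSO serial dilutions diluted into water to give final 100–5 μg/mL at 1.0% DMSO. Read immediately, in triplicate aliquots.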

[4] = Intrinsic clearance in CD1 mouse liver microsomes at 0.5 uM in presence of NADPH incubated upto 30 mins by UPLC-MS/MS analysis; format: ADME, Microsome; conditions: 0.5 h
In short: (§1)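 Compound at 0.5 μM incubated with female CD1 mouse, male Sprague-Dawley rat or pooled human liver microsomes (0.5 mg/mL, 50 mM potassium phosphate, pH 7.4). Reaction started with excess NADPH. Samples taken at 0-30 min, quenched in acetonitrile, analysed by UPLC-MS/MS. Verapamil used as control, single time course.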

[5] = Permeability of the compound at 10 uM incubated for 5 hrs by UPLC-MS/MS analysis based PAMPA method; format: ADME; conditions: read-out: permeability
In short: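 PAMPA run on a lipid-oil-lipid tri-layer filter at pH 7.4. Compound at 10 μM in PBS (DMSO ≤5%) in donor wells, PBS in acceptor wells, kept 5 h at room temperature. Both compartments quantified by UPLC-MS/MS. Data accepted only when recovery exceeded 70%.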

[6] = test system: Plasmodium berghei; assay: Antiplasmodial activity against Plasmodium berghei ANKA infected in NMRI mouse assessed as reduction in parasitemia at 1 mg/kg, po QD for 4 days; format: functional; design: scale not given: the % may be the effect or the level left; conditions: time 4 day
In short: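 Female NMRI mice (n=3 per group, randomized, not blinded) infected with GFP-transfected P. berghei ANKA. Oral dosing once daily for 4 days in 10% DMSO/40% PEG400/50% water or HPMC suspension vehicle. Parasitaemia measured by flow cytometry on blood collected 96 h after infection. Mice watched for toxicity over 4 h post-dose each day.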

[7] = Intrinsic clearance in Sprague-Dawley rat liver microsomes at 0.5 uM in presence of NADPH incubated upto 30 mins by UPLC-MS/MS analysis; format: ADME, Microsome; conditions: 0.5 h; in short: as §1
[8] = test system: Plasmodium berghei; assay: Antiplasmodial activity against Plasmodium berghei ANKA infected in NMRI mouse assessed as survival days at 1 mg/kg, po QD for 4 days; format: functional; conditions: time 4 day
[9] = test system: Plasmodium falciparum; assay: Antiplasmodial activity against late stage (IV/V) Plasmodium falciparum NF54 gametocytes transfected with GFP-LUC assessed as growth inhibition incubated for 72 hrs by mitotracker Red-CMXROS dye based fluorescence microscopic analysis; format: functional, organism-based; conditions: NF54, 72 h
In short: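 NF54 pfs16-LUC-GFP stage IV–V gametocytes (10% parasitaemia, 0.1% haematocrit) exposed to compound in 0.4% DMSO, three concentrations per log, for 72 h at 37°C under 5% CO2/5% O2/90% N2. MitoTracker Red CM-H2Xros then added for 16 h and viable gametocytes counted by imaging.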

[10] = Protein binding in CD1 mouse plasma measured after 5 hr by UPLC-MS/MS analysis based equilibrium dialysis method; format: ADME, cell-free; conditions: mouse, 5 h
In short: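 Equilibrium dialysis of female CD1 mouse plasma spiked at 10 μg/mL (12-14 kDa membrane) against isotonic buffer for 5 h at ~37°C with shaking. Unbound fraction taken as the buffer/plasma peak-area ratio by UPLC-MS/MS. n=6 replicates, run in triplicate.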

[11] = Intrinsic clearance in human liver microsomes at 0.5 uM in presence of NADPH incubated upto 30 mins by UPLC-MS/MS analysis; format: ADME, Microsome; conditions: 0.5 h; in short: as §1

Row | Compound | pEC50 [1] | pEC50 [2] | solubility kinetic [3] [µM] | CLH [4] [mL/min/g] | other results
1 | O=C(NCCN1CCCC1)c1cc(-c2ccc(N3CCOCC3)cc2)nc2ccc(F)cc12 | 6.22 | 4.77 | – | – | –
2 | Cc1ccc(-c2cc(C(=O)NCCN3CCN(C)CC3)c3cc(Cl)ccc3n2)cc1 | 5.48 | 5.10 | – | – | –
3 | O=C(NCCN1CCCC1)c1cc(-c2cccc(CN3CCOCC3)c2)nc2ccc(F)cc12 | 4.96 | – | – | – | –
4 | O=C(NCCN1CCOCC1)c1cc(-c2ccc(CN3CCOCC3)cc2)nc2ccc(F)cc12 | 7.92 | – | > 210 | < 0.5 | –
5 | O=C(NCCN1CCCC1)c1cc(N2CCn3ccnc3C2)nc2ccc(F)cc12 | 5.24 | < 4.30 | – | – | –
6 | Cc1ccc(-c2cc(C(=O)NCCN(C)C)c3cc(Cl)ccc3n2)cc1 | 5.92 | 5.05 | – | – | –
7 | O=C(NCCN1CCC(F)CC1)c1cc(NCCCN2CCOCC2)nc2ccc(F)cc12 | 6.05 | – | – | – | Papp at 5 h, 10 µM [5]: 5.8 ×10⁻⁶ cm/s
8 | O=C(NCCN1CCC(F)(F)C1)c1cc(NCCCN2CCOCC2)nc2ccc(F)cc12 | 4.74 | – | – | – | Papp at 5 h, 10 µM [5]: 8.9 ×10⁻⁶ cm/s
9 | O=C(NCCN1CCCC(F)(F)C1)c1cc(NCCCN2CCOCC2)nc2ccc(F)cc12 | 4.44 | – | – | – | Papp at 5 h, 10 µM [5]: 12 ×10⁻⁶ cm/s
10 | O=C(NCCN1CCCC1)c1cc(N2CCC(N3CCOCC3)CC2)nc2ccc(F)cc12 | 6.17 | 4.60 | 220 (≈ 100 µg/mL) | 0.5 | –
11 | Cc1ccc(-c2cc(C(=O)NCCN3CCCCC3)c3cc(Cl)ccc3n2)cc1 | 6.49 | 5.15 | – | – | –
12 | Cc1ccc(-c2cc(C(=O)Nc3cccnc3)c3cc(Br)ccc3n2)cc1 | 6.92 | 4.68 | 39 (≈ 16.3 µg/mL) | 5.3 | –
13 | Cc1cc(Nc2cc(C(=O)NCCN3CCCC3)c3cc(F)ccc3n2)on1 | < 4.30 | < 4.30 | – | – | –
14 | O=C(NCCN1CCCC1)c1cc(-c2ccc(CN3CCS(=O)(=O)CC3)cc2)nc2ccc(F)cc12 | 9.22 | 4.39 | 171 (≈ 87.3 µg/mL) | < 0.5 | Activity [6]: 99%; CLH [7]: 0.8 mL/min/g; Survival [8]: 7 days; Papp at 5 h, 10 µM [5]: 1.4 ×10⁻⁶ cm/s
15 | COc1ccc2nc3cc(Cl)ccc3c(Nc3cc(CN4CCCC4)c(O)c(CN4CCCC4)c3)c2n1 [PYRONARIDINE] | – | – | – | – | pEC50 [9]: 5.51
16 | C[C@@H]1CC[C@H]2[C@@H](C)C(=O)O[C@@H]3O[C@@]4(C)CC[C@@H]1[C@]32OO4 [ARTEMISININ] | – | – | – | – | pEC50 [9]: 9.10
17 | O=C(NCCN1CCCC1)c1cc(-c2ccc(CN3CCOCC3)cc2Cl)nc2ccc(F)cc12 | 8.52 | < 4.30 | > 201 | 0.5 | PPB [10]: 56%
18 | O=C(NCCN1CCCC1)c1cc(-c2ccc(CN3CCOCC3)c(F)c2)nc2ccc(F)cc12 | 9.22 | 4.72 | > 208 | 1 | Activity [6]: 99.8%; Survival [8]: 11 days; Papp at 5 h, 10 µM [5]: 6.3 ×10⁻⁶ cm/s

Row | Compound | pEC50 [1] | pEC50 [2] | solubility kinetic [3] [µM] | CLH [4] [mL/min/g] | other results
19 | O=C(NCCN1CCC(F)(F)CC1)c1cc(NCCCN2CCOCC2)nc2ccc(F)cc12 | 4.82 | – | – | – | Papp at 5 h, 10 µM [5]: 9.4 ×10⁻⁶ cm/s
20 | O=C(NCCN1CCCC1)c1cc(N2CCC(N3CCOCC3)CC2)nc2ccc(Cl)cc12 | 6.82 | 4.89 | 210 (≈ 99.1 µg/mL) | 2.3 | –
21 | Cc1ccc(-c2cc(C(=O)NCCN3CCCC3)c3cc(F)ccc3n2)cc1 | 6.15 | 5.05 | 180 (≈ 67.9 µg/mL) | 3.4 | –
22 | Cc1ccc(-c2cc(C(=O)Nc3cccnc3)c3ccccc3n2)cc1 | 6.00 | < 4.30 | – | – | –
23 | Cc1ccc(-c2cc(C(=O)NCCN3CCCC3)c3cc(Cl)ccc3n2)cc1 | 6.36 | 5.15 | 13 (≈ 5.12 µg/mL) | 2.1 | –
24 | O=C(NCCN1CCCC1)c1cc(NCCN2CCOCC2)nc2ccc(F)cc12 | 6.72 | 4.30 | – | – | –
25 | O=C(NCCN1CCCC1)c1cc(-c2ccc(C(=O)N3CCOCC3)cc2)nc2ccc(F)cc12 | 6.85 | < 4.30 | – | – | –
26 | Cc1ccc(-c2cc(C(=O)Nc3cccnc3)c3cc(F)ccc3n2)cc1 | 6.46 | 4.30 | 36 (≈ 12.9 µg/mL) | 8.6 | –
27 | Cc1ccc(-c2cc(C(=O)Nc3cccnc3)c3cc(Cl)ccc3n2)cc1 | 6.54 | 4.68 | – | – | –
28 | O=C(NCCN1CCCC1)c1cc(NCCC2CCOCC2)nc2ccc(F)cc12 | 8.70 | < 4.30 | – | – | –
29 | Cc1ccc(-c2cc(C(=O)NCCCN(C)C)c3cc(Cl)ccc3n2)cc1 | 5.17 | 5.22 | 262 (≈ 100 µg/mL) | 1.1 | –
30 | CN1CCN(c2cc(C(=O)NCCN3CCCC3)c3cc(F)ccc3n2)CC1 | 4.47 | 4.70 | – | – | –
31 | O=C(NCCN1CCCC1)c1cc(NCCN2CCCCC2)nc2ccc(F)cc12 | 5.05 | 4.72 | – | – | –
32 | O=C(NCCN1CCCC1)c1cc(-c2ccc(CN3CCCC3=O)cc2)nc2ccc(F)cc12 | 8.15 | – | > 217 | 2 | Activity [6]: <40%; CLH [7]: 0.6 mL/min/g; Papp at 5 h, 10 µM [5]: 4.9 ×10⁻⁶ cm/s; CLH [11]: 2 mL/min/g
33 | CN(C)c1ccc(-c2cc(C(=O)NCCN3CCCC3)c3cc(F)ccc3n2)cc1 | 6.09 | 5.00 | – | – | –
34 | Cc1ccc(-c2cc(C(=O)NCCN3CCOCC3)c3cc(Cl)ccc3n2)cc1 | 5.44 | 4.59 | 12 (≈ 4.92 µg/mL) | 11 | –
35 | COc1cc(C)c2c(Oc3cccc(C(F)(F)F)c3)c(OC)cc(NC(C)CCCN)c2n1 (centres undefined) [TAFENOQUINE] | – | – | – | – | pEC50 [9]: 5.28
36 | O=C(NCCN1CCOCC1)c1cc(NCCCN2CCOCC2)nc2ccc(F)cc12 | 5.60 | – | – | – | Papp at 5 h, 10 µM [5]: 2.4 ×10⁻⁶ cm/s
